Assay results: ChEMBL document CHEMBL4425133, “Discovery and Pharmacokinetic and Pharmacological Properties of the Potent and Selective MET Kinase Inhibitor 1-{6-[6-(4-Fluorophenyl)-[1,2,4]triazolo[4,3-b]pyridazin-3-ylsulfanyl]benzothiazol-2-yl}-3-(2-morpholin-4-ylethyl)urea (SAR125844)” (J Med Chem, 2016)
“And” between values parts separate entries of the source, which are not always exact repeats. Equal values may be shown once. The source made the active and inactive calls. The calls are words filed in the database; no cut-off is given here.

What was measured:
[1] = Lipophilicity, log D of the compound by HPLC method; assay type: physicochemical
[2] = molecular target: T1, Hepatocyte growth factor receptor (Homo sapiens, UniProt P08581); assay: Inhibition of phosphorylated MET in human MKN45 cells assessed as reduction in pMET Y1230/1234/1235 level incubated for 1 hr by ELISA; assay type: cell-based
In short: (§1)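 MKN-45 is a MET-amplified human gastric tumour cell line.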

[3] = Genotoxicity in Salmonella typhimurium by Ames test; assay type: toxicity; details: salmonella enterica subsp. enterica serovar typhimurium
[4] = molecular target: Cyclin-dependent kinase 9 (Homo sapiens, UniProt P50750); assay: Inhibition of CDK9 (unknown origin)
[5] = system: MKN-45; assay: Antiproliferative activity against human MKN45 cells assessed as reduction in [14C]-thymidine incorporation incubated for 96 hrs by beta counting method; assay type: functional, cell-based; details: for IC50: MKN-45, 96 h; in short: as §1
[6] = molecular target: Tubulin; assay: Binding affinity to tubulin (unknown origin); assay type: protein-complex assay, Homo sapiens
[7] = molecular target: T1, Hepatocyte growth factor receptor; assay: Inhibition of wild type phosphorylated MET (unknown origin) pre-incubated for 30 mins before biotinylated poly(glutamate-alanine-tyrosine) peptide addition and measured after 5 mins by HTRF assay
[8] = Equilibrium solubility in phosphate buffer in absence of 10% Labrasol at pH 7.4; assay type: physicochemical
[9] = Equilibrium solubility in phosphate buffer in presence of 10% Labrasol at pH 7.4; assay type: physicochemical; details: phosphate buffer with 10% Labrasol
[10] = molecular target: Hepatocyte growth factor receptor (Homo sapiens, UniProt P08581, Y1230H); assay: Inhibition of phosphorylated MET Y1230H mutant (unknown origin) pre-incubated for 30 mins before biotinylated poly(glutamate-alanine-tyrosine) peptide addition and measured after 5 mins by HTRF assay
[11] = molecular target: Hepatocyte growth factor receptor (Homo sapiens, UniProt P08581, L1195V); assay: Inhibition of phosphorylated MET L1195V mutant (unknown origin) pre-incubated for 30 mins before biotinylated poly(glutamate-alanine-tyrosine) peptide addition and measured after 5 mins by HTRF assay
[12] = Clearance in dog at 3 mg/kg, iv relative to hepatic blood flow; assay type: ADME, organism-based, Canis lupus familiaris; details: in vivo
[13] = Clearance in rat at 5 mg/kg, iv relative to hepatic blood flow; assay type: ADME, organism-based; details: in vivo
[14] = Drug uptake in tumor of SCID mouse bearing advanced-stage human Hs746T cells at 20 mg/kg, iv administered as single dose after 1 to 72 hrs by liquid chromatography-tandem mass spectrometry; assay type: ADME, organism-based, Neoplasm; details: in vivo
[15] = Oral bioavailability in mouse; assay type: ADME, organism-based; details: in vivo
[16] = Toxicity in advanced solid tumor patient at 50 to 740 mg/m2 during phase-1 trial; details: human, in vivo
[17] = Terminal half life in rat at 5 mg/kg, iv […]; assay type: ADME, organism-based; details: in vivo, read-out: beta t1/2 (converted)
[18] = Drug level in advanced solid tumor patient at 50 to 740 mg/m2 during phase-1 trial; assay type: ADME; details: human, in vivo
[19] = Drug uptake in tumor of SCID mouse bearing advanced-stage human Hs746T cells at 20 mg/kg, iv administered as single dose after 24 hrs by liquid chromatography-tandem mass spectrometry; assay type: ADME, organism-based, Neoplasm; details: read-out: Drug uptake
[20] = system: Mus musculus; assay: Inhibition of MET Y1349 phosphorylation in SCID mouse bearing advanced-stage human Hs746T cells at 20 mg/kg, iv administered as single dose after 48 hrs by using MSD assay; assay type: functional
[21] = Clearance in rat at 5 mg/kg, iv; assay type: ADME, organism-based; details: in vivo
[22] = molecular target: Hepatocyte growth factor receptor (Homo sapiens, UniProt P08581, M1250T); assay: Inhibition of phosphorylated MET M1250T mutant (unknown origin) pre-incubated for 30 mins before biotinylated poly(glutamate-alanine-tyrosine) peptide addition and measured after 5 mins by HTRF assay
[23] = Drug distribution in rat at 25 mg/kg administered as [14C[-labeled compound through infusion after 1 to 2 hrs; assay type: ADME, organism-based; details: in vivo, iv
[24] = Volume of distribution at steady state in advanced solid tumor patient at 50 to 740 mg/m2 during phase-1 trial; assay type: ADME; details: human, in vivo; read-out: Vdss
[25] = Clearance in SCID mouse bearing advanced-stage human Hs746T cells at 20 mg/kg, iv administered as single dose after 1 to 72 hrs by liquid chromatography-tandem mass spectrometry; assay type: ADME, organism-based; details: in vivo
[26] = molecular target: T1, Hepatocyte growth factor receptor; assay: Binding affinity to MET (unknown origin) by isothermal titration calorimetry
[27] = in vivo; details: SCID, mouse, tumor/plasma, iv, 20 mg/kg
[28] = Volume of distribution at steady state in dog at 3 mg/kg, iv; assay type: ADME, organism-based, Canis lupus familiaris; details: in vivo, read-out: Vdss
[29] = Drug metabolism in human hepatic microsomes at 5 uM incubated for 20 mins in presence of NADPH by liquid chromatography-tandem mass spectrometry; assay type: ADME, Microsome; details: liver microsomes, read-out: Drug metabolism
[30] = system: Mus musculus; assay: Inhibition of MET Y1349 phosphorylation in SCID mouse bearing advanced-stage human Hs746T cells at 20 mg/kg, iv administered as single dose after 4 hrs by using MSD assay; assay type: functional
[31] = Clearance in mouse at 1 mg/kg, iv; assay type: ADME, organism-based; details: in vivo
[32] = system: Mus musculus; assay: Inhibition of MET Y1349 phosphorylation in SCID mouse bearing advanced-stage human Hs746T cells at 20 mg/kg, iv administered as single dose after 24 hrs by using MSD assay; assay type: functional
[33] = Clearance in mouse at 1 mg/kg, iv relative to hepatic blood flow; assay type: ADME, organism-based; details: in vivo
[34] = Blood clearance in advanced solid tumor patient at 50 to 740 mg/m2 during phase-1 trial; assay type: ADME, tissue-based; details: human, whole blood
[35] = Clearance in dog at 3 mg/kg, iv; assay type: ADME, organism-based, Canis lupus familiaris; details: in vivo
[36] = Volume of distribution at steady state in mouse at 1 mg/kg, iv; assay type: ADME, organism-based; details: in vivo, read-out: Vdss
[37] = Unbound drug uptake in tumor of SCID mouse bearing advanced-stage human Hs746T cells at 20 mg/kg, iv administered as single dose after 24 hrs by liquid chromatography-tandem mass spectrometry; assay type: ADME, organism-based, Neoplasm; details: in vivo
[38] = molecular target: T2, Cytochrome P450 3A4 (Homo sapiens, UniProt P08684); assay: Inhibition of human recombinant CYP3A4 co-expressed with human P450 reductase and human b5 reductase assessed as reduction in 7-Hydroxyquinoline production using 7-benzyloxyquinoline as substrate and NADPH incubated for 15 mins by fluorimetry; assay type: ADME
[39] = Terminal half life in advanced solid tumor patient at 50 to 740 mg/m2 during phase-1 trial; assay type: ADME; details: human, in vivo; read-out: beta t1/2 (converted)
[40] = Terminal half life in mouse at 1 mg/kg, iv […]; assay type: ADME, organism-based; details: in vivo, read-out: beta t1/2 (converted)
[41] = Blood clearance in advanced solid tumor patient at 50 to 740 mg/m2 relative to hepatic blood flow during phase-1 trial; assay type: ADME, tissue-based; details: human
[42] = Protein binding in plasma of SCID mouse bearing advanced-stage human Hs746T cells at 20 mg/kg, iv administered as single dose after 24 hrs by liquid chromatography-tandem mass spectrometry; assay type: ADME, organism-based; details: read-out: PPB (converted)
[43] = Volume of distribution at steady state in SCID mouse bearing advanced-stage human Hs746T cells at 20 mg/kg, iv administered as single dose after 1 to 72 hrs by liquid chromatography-tandem mass spectrometry; assay type: ADME, organism-based; details: in vivo, read-out: Vdss
[44] = Volume of distribution at steady state in rat at 5 mg/kg, iv; assay type: ADME, organism-based; details: in vivo, read-out: Vdss
[45] = Apparent permeability from apical to basolateral side in human Caco2/TC7 cells at 20 uM by liquid chromatography-tandem mass spectrometry; details: Caco-2
[46] = Terminal half life in dog at 3 mg/kg, iv; assay type: ADME, organism-based, Canis lupus familiaris; details: in vivo, read-out: beta t1/2 (converted)
[47] = AUC in SCID mouse bearing advanced-stage human Hs746T cells at 20 mg/kg, iv administered as single dose after 1 to 72 hrs by liquid chromatography-tandem mass spectrometry; assay type: ADME, organism-based; details: in vivo
[48] = system: Mus musculus; assay: Inhibition of MET Y1349 phosphorylation in SCID mouse bearing advanced-stage human Hs746T cells at 20 mg/kg, iv administered as single dose after 4 to 48 hrs by using MSD assay; assay type: functional, organism-based; details: TDE = time-dependent effect
[49] = Drug distribution in rat tumor at 25 mg/kg administered as [14C[-labeled compound through infusion after 1 to 2 hrs; assay type: ADME, organism-based, Neoplasm; details: in vivo, iv
[50] = molecular target: T2, Cytochrome P450 3A4; assay: Mechanism based time dependent inhibition of human recombinant CYP3A4 co-expressed with human P450 reductase and human b5 reductase assessed as reduction in 7-Hydroxyquinoline production using 7-benzyloxyquinoline as substrate and NADPH measured every 3 mins for 15 mins by fluorimetry; assay type: ADME; details: recombinant enzyme, 0.25 h

T2 sequence (P08684 whole entry): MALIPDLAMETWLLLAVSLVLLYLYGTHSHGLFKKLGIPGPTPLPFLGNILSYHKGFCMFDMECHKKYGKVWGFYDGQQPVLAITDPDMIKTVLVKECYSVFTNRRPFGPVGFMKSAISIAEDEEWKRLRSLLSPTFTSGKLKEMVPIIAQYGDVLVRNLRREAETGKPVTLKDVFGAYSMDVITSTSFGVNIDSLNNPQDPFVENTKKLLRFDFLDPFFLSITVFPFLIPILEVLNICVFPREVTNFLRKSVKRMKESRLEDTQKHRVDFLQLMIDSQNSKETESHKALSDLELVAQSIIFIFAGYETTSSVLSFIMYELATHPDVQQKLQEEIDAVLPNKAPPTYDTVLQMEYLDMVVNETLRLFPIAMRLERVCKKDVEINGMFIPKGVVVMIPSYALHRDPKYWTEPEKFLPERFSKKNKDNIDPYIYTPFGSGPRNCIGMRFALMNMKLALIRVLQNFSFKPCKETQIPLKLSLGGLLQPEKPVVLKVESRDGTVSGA
Sequence of Hepatocyte growth factor receptor (Homo sapiens, UniProt P08581, Y1230H) (P08581 25-1390 Y1230H limits assumed): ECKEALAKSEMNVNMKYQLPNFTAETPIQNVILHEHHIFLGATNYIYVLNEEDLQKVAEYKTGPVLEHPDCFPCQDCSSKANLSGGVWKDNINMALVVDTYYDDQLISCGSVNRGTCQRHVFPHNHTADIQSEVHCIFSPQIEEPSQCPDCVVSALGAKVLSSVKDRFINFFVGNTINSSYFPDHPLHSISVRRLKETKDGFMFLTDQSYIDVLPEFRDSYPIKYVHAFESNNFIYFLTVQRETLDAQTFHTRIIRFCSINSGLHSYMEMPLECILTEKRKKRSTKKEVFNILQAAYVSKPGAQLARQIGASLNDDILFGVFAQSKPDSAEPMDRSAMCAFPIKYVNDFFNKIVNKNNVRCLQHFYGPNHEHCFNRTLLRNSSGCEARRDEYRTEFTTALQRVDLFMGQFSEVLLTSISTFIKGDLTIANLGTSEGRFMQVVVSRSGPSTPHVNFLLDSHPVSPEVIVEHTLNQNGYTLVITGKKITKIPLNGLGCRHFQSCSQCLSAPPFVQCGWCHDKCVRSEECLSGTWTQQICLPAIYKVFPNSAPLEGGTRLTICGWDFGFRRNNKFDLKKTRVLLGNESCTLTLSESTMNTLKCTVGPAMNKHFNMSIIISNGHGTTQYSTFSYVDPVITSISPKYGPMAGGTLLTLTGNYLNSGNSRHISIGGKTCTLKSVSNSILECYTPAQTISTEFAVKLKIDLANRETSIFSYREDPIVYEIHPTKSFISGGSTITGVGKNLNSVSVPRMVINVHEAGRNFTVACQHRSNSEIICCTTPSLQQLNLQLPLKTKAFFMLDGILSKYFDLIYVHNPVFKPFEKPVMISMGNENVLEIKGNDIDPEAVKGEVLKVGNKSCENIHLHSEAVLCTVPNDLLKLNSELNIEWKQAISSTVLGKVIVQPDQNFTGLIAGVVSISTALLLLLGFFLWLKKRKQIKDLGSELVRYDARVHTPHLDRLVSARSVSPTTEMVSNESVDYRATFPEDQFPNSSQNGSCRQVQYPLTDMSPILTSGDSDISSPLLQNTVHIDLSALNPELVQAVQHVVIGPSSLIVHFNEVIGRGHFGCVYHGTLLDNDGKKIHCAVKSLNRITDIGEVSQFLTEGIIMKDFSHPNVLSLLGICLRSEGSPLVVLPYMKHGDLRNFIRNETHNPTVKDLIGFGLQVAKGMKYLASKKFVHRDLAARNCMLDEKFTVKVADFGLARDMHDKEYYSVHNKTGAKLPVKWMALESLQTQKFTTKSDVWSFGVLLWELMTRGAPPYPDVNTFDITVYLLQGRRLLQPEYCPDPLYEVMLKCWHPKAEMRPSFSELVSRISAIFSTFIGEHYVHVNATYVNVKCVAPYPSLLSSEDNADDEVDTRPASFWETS
T1 sequence (P08581 whole entry): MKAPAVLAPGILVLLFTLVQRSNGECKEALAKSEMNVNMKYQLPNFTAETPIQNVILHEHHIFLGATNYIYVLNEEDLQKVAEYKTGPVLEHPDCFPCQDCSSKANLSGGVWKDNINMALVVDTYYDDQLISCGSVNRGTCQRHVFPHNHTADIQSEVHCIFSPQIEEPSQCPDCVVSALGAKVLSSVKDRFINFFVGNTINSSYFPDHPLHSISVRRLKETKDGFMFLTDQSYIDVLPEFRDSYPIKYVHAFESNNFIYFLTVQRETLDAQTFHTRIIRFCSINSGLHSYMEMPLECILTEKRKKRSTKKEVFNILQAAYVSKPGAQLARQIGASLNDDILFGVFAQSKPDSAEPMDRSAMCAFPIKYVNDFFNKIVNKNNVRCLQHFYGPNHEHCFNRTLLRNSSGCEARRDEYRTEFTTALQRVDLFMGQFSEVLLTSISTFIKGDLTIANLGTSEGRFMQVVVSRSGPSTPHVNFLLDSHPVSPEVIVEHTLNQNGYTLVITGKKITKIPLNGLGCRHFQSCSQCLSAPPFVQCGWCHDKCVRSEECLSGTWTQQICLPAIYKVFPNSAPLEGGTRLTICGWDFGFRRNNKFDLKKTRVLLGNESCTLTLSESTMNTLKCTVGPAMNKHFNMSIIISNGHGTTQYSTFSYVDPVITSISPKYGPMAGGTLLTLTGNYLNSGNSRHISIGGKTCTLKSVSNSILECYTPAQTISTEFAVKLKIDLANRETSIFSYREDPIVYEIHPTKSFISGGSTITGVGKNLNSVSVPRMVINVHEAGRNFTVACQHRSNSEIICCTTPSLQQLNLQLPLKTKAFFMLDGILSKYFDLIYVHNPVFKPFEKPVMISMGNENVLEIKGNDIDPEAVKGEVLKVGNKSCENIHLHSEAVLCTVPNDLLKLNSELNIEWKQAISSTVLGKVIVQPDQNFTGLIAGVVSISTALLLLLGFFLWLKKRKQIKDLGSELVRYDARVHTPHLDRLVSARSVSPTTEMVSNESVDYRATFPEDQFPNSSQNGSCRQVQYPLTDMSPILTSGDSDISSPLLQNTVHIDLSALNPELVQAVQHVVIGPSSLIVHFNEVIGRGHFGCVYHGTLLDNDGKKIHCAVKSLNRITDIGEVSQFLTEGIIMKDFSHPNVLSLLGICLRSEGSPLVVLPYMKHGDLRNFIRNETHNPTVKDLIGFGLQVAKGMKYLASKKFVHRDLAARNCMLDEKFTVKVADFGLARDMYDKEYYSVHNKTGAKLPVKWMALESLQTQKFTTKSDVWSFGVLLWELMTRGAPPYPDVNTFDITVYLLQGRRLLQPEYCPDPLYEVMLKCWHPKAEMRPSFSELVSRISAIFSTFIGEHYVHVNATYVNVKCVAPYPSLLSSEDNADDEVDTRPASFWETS
Sequence of Hepatocyte growth factor receptor (Homo sapiens, UniProt P08581, L1195V) (P08581 25-1390 L1195V limits assumed): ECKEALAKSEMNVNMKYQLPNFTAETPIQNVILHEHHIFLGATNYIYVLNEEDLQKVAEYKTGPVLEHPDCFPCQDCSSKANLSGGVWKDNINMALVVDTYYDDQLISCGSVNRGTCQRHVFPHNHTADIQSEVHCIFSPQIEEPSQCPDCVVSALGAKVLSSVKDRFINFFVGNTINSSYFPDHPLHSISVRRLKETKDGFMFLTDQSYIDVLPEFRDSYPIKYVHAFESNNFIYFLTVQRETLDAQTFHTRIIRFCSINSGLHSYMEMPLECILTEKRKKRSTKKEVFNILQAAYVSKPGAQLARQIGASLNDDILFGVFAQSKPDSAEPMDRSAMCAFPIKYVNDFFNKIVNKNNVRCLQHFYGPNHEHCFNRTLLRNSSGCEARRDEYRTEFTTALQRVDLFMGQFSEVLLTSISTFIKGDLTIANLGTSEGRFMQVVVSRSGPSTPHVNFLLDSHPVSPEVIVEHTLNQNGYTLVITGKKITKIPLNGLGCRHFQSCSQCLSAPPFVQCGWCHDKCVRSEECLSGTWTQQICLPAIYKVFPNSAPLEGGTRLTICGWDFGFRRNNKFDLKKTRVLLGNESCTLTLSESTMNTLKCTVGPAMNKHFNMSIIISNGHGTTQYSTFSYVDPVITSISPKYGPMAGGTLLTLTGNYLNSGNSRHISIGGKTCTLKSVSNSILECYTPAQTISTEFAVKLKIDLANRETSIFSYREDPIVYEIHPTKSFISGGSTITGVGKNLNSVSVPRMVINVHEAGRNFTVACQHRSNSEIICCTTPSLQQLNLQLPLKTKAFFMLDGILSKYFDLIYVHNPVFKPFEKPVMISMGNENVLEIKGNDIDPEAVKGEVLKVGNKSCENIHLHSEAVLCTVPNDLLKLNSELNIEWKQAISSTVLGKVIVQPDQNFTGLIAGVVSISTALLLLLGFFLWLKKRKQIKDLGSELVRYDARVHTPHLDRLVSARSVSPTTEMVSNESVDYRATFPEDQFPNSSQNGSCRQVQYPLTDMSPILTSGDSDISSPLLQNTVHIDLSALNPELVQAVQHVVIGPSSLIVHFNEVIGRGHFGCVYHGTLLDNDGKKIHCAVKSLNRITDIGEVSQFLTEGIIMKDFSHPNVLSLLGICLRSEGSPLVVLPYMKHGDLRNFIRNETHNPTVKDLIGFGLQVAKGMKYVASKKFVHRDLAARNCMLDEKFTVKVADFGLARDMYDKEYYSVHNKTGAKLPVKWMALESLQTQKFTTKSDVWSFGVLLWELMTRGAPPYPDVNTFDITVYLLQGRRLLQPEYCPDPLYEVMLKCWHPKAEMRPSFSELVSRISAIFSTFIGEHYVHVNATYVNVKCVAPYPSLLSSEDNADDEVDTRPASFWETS
Sequence of Cyclin-dependent kinase 9 (P50750 whole entry): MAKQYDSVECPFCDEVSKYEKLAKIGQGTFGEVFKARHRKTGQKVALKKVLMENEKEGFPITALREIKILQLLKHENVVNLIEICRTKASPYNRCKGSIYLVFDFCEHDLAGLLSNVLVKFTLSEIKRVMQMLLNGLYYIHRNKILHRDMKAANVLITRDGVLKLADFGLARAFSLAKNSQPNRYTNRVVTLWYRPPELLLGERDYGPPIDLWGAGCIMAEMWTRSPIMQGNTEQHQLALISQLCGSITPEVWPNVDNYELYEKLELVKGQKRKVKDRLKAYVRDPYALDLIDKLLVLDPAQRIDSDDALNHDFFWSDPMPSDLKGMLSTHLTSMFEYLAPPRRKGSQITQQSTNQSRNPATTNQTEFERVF

SMILES: COC(=O)Nc1nc2cc(Sc3nnc4ccc(-c5ccc(F)cc5)nn34)ccc2[nH]1
- logD [1]: 3.8
- inhibition [2]: Active
- Activity [3]: Toxic
- IC50 [4]: > 10000 nM
- inhibition [5]: Active
- IC50 [6]: 2000 nM
- IC50 [7]: 10 nM

SMILES: COC(=O)Nc1nc2ccc(Sc3nnc4ccc(-c5ccc(F)cc5)nn34)cc2s1
- logD [1]: > 4.6
- IC50 [2]: 22 nM
- Activity [3]: Non-Toxic
- IC50 [5]: 91 nM
- IC50 [6]: > 25000 nM
- solubility thermodynamic [8]: < 1 µM
- solubility thermodynamic [9]: 15 µM
- IC50 [7]: 16 nM
- IC50 [10]: > 10000 nM
- IC50 [11]: > 10000 nM

SMILES: O=C(NCCN1CCOCC1)Nc1nc2ccc(Sc3nnc4ccc(-c5ccc(F)cc5)nn34)cc2s1 [SAR-125844]
- CL [12]: 20%
- logD [1]: 4.2
- IC50 [2]: 5 nM
- CL [13]: 36%
- Drug uptake [14]: Active
- bioavailability [15]: 2%
- IC50 [5]: 7 nM
- MTD [16]: 570 mg/m2
- half-life [17]: 3.6 h
- Drug uptake [18]: Dose-dependent effect
- solubility thermodynamic [8]: < 1 µM
- concentration at 24 h [19]: 300 ng/mL
- inhibition in vivo at 20 mg/kg [20]: 61%
- clearance [21]: 25 mL/min/kg
- IC50 [22]: 6 nM
- Drug uptake [23]: Active
- Vd [24]: 505 L and 7.2 L/kg
- clearance [25]: 51.7 mL/min/kg
- Kd [26]: 0.9 nM
- Kp [27]: 8.1
- Vd [28]: 1.3 L/kg
- metabolised at 20 min, 5 µM [29]: 23%
- inhibition in vivo at 20 mg/kg [30]: 96%
- clearance [31]: 46.7 mL/min/kg
- inhibition in vivo at 20 mg/kg [32]: 80%
- CL [33]: 54%
- clearance [34]: 565 mL/min and 8.33 mL/min/kg
- clearance [35]: 8.33 mL/min/kg
- Vd [36]: 3.2 L/kg
- Drug uptake(free) [37]: 2 nM
- IC50 [38]: > 200000 nM
- half-life [39]: 15.9 h
- half-life [40]: 4.8 h
- CL [41]: 37%
- fraction unbound at 24 h [42]: 0.0033
- solubility thermodynamic [9]: 500 µM
- IC50 [7]: 4 nM
- Vd [43]: 4.2 L/kg
- Vd [44]: 2.9 L/kg
- Papp A→B at 20 µM [45]: 0.9 ×10⁻⁶ cm/s
- half-life [46]: 3.8 h
- AUC [47]: 6190 ng·h/mL
- inhibition [48]: Tde
- Drug uptake [49]: Active
- IC50 [10]: 204 nM
- IC50 [11]: 64 nM

SMILES: O=C(NCCN1CCOCC1)Nc1nc2ccc(Sc3nnc4ccc(OC5CCCCC5)nn34)cc2s1
- bioavailability [15]: 17%
- solubility thermodynamic [8]: < 2 µM
- Kd [26]: 0.6 nM
- metabolised at 20 min, 5 µM [29]: 23%
- IC50 [38]: 2700 nM
- INH [50]: -4.6 %/min
- solubility thermodynamic [9]: 500 µM
- IC50 [7]: 2 nM
- Papp A→B at 20 µM [45]: 9.8 ×10⁻⁶ cm/s
- IC50 [10]: 252 nM
